Reference: ChEMBL document CHEMBL4346684, “Synthesis and structure-bactericidal activity relationships of non-ketolides: 9-Oxime clarithromycin 11,12-cyclic carbonate featured with three-to eight-atom-length spacers at 3-OH” (Eur J Med Chem, 2019)
≈ marks a conversion by molar mass, not a printed value.

Legend:
Format in all cases: functional
Staphylococcus aureus [1] = experiment: Antimicrobial activity against erythromycin-susceptible Staphylococcus aureus ATCC 29213 incubated in CAMHB medium for 20 hrs by two-fold microbroth dilution method; settings: ATCC 29213, 20 h
Procedure, shortened: (§1)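 Clinical isolates and ATCC strains, purified by plate activation and used fresh; inoculum about 5×10^5 CFU/ml final. Grown in CAMHB at 35 °C for 20 h.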

[2] = test system: Staphylococcus epidermidis; experiment: Antimicrobial activity against Staphylococcus epidermidis E1 incubated in CAMHB medium for 20 hrs by two-fold microbroth dilution method; settings: E1, 20 h; procedure, shortened: as §1
Streptococcus pneumoniae [3] = experiment: Antimicrobial activity against mef-encoded erythromycin resistant Streptococcus pneumoniae PU09 incubated in CAMHB medium for 20 to 24 hrs by two-fold microbroth dilution method
Staphylococcus aureus [4] = experiment: Antimicrobial activity against constitutively erythromycin resistant Staphylococcus aureus PU20 expressing c-ermC incubated in CAMHB medium for 20 hrs by two-fold microbroth dilution method; settings: PU20, 20 h
Procedure, shortened: (§2)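 Purified fresh Staphylococcus isolate at about 5×10^5 CFU/ml final in CAMHB, 35 °C for 20 h. […] Each run included ATCC strains and reference antibiotics as QC, plus an antibiotic-free growth control.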

Streptococcus pyogenes [5] = experiment: Antimicrobial activity against constitutively erythromycin resistant Streptococcus pyogenes A2 expressing c-erm incubated in CAMHB medium for 20 to 24 hrs by two-fold microbroth dilution method
Procedure, shortened: (§3)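 Purified fresh Streptococcus isolate at about 5×10^5 CFU/ml final in CAMHB with 5% horse serum, 35 °C for 20–24 h. […] Each run included ATCC strains and reference antibiotics as QC, plus an antibiotic-free growth control.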

Staphylococcus aureus [6] = experiment: Antimicrobial activity against inducibly erythromycin-resistant Staphylococcus aureus PU32 expressing i-ermA incubated in CAMHB medium for 20 hrs by two-fold microbroth dilution method; settings: PU32, 20 h; procedure, shortened: as §2
Streptococcus pneumoniae [7] = experiment: Antimicrobial activity against erythromycin-susceptible Streptococcus pneumoniae ATCC 49619 incubated in CAMHB medium for 20 to 24 hrs by two-fold microbroth dilution method
Streptococcus pyogenes [8] = experiment: Antimicrobial activity against erythromycin-susceptible Streptococcus pyogenes A3 incubated in CAMHB medium for 20 to 24 hrs by two-fold microbroth dilution method
Streptococcus pneumoniae [9] = experiment: Antimicrobial activity against constitutively erythromycin resistant Streptococcus pneumoniae PU27 expressing c-erm incubated in CAMHB medium for 20 to 24 hrs by two-fold microbroth dilution method; procedure, shortened: as §3
Staphylococcus aureus [10] = experiment: Antimicrobial activity against inducibly erythromycin resistant Staphylococcus aureus PU64 expressing i-ermA incubated in CAMHB medium for 20 hrs by two-fold microbroth dilution method; settings: PU64, 20 h; procedure, shortened: as §2
Streptococcus pyogenes [11] = experiment: Antimicrobial activity against inducibly erythromycin resistant Streptococcus pyogenes 01-968 expressing i-ermA incubated in CAMHB medium for 20 to 24 hrs by two-fold microbroth dilution method
Haemophilus influenzae [12] = experiment: Ratio of MBC to MIC for azithromycin-susceptible Haemophilus influenzae ATCC 49247
Streptococcus pneumoniae [13] = experiment: Ratio of MBC to MIC for mef-encoded erythromycin resistant Streptococcus pneumoniae PU09
Streptococcus pyogenes [14] = experiment: Bactericidal activity against inducibly erythromycin resistant Streptococcus pyogenes 01-968 expressing i-ermA assessed as reduction in colony formation incubated in CAMHB medium for 20 to 24 hrs followed by 24 hrs subculturing in the medium without test compound
Streptococcus pneumoniae [15] = experiment: Bactericidal activity against erythromycin-susceptible Streptococcus pneumoniae ATCC 49619 assessed as reduction in colony formation incubated in CAMHB medium for 20 to 24 hrs followed by 24 hrs subculturing in the medium without test compound
Staphylococcus aureus [16] = experiment: Bactericidal activity against inducibly erythromycin-resistant and methicillin resistant Staphylococcus aureus PU32 expressing i-ermA assessed as reduction in colony formation incubated in CAMHB medium for 20 hrs followed by 24 hrs subculturing in the medium without test compound
Streptococcus pneumoniae [17] = experiment: Bactericidal activity against mef-encoded erythromycin resistant Streptococcus pneumoniae PU09 assessed as reduction in colony formation incubated in CAMHB medium for 20 to 24 hrs followed by 24 hrs subculturing in the medium without test compound
Staphylococcus aureus [18] = experiment: Antimicrobial activity against constitutively erythromycin resistant and methicillin resistant Staphylococcus aureus PU20 expressing c-ermC incubated in CAMHB medium for 20 hrs by two-fold microbroth dilution method; settings: PU20, 20 h
Procedure, shortened: (§4)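 Purified fresh Staphylococcus isolate at about 5×10^5 CFU/ml final in CAMHB, 35 °C for 20 h. Each run included ATCC strains and reference antibiotics as QC, plus an antibiotic-free growth control.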

Staphylococcus aureus [19] = experiment: Bactericidal activity against constitutively erythromycin resistant and methicillin-resistant Staphylococcus aureus PU20 expressing c-ermC assessed as reduction in colony formation incubated in CAMHB medium for 20 hrs followed by 24 hrs subculturing in the medium without test compound
Haemophilus influenzae [20] = experiment: Antimicrobial activity against azithromycin-susceptible Haemophilus influenzae ATCC 49247 incubated in HTM broth medium for 20 to 24 hrs by two-fold microbroth dilution method
Haemophilus influenzae [21] = experiment: Bactericidal activity against azithromycin-susceptible Haemophilus influenzae ATCC 49247 assessed as reduction in colony formation incubated in HTM broth medium for 20 to 24 hrs followed by 24 hrs subculturing in the medium without test compound
Streptococcus pneumoniae [22] = experiment: Ratio of MBC to MIC for erythromycin-susceptible Streptococcus pneumoniae ATCC 49619
Streptococcus pyogenes [23] = experiment: Ratio of MBC to MIC for inducibly erythromycin resistant Streptococcus pyogenes 01-968 expressing i-ermA
Staphylococcus aureus [24] = experiment: Antimicrobial activity against inducibly erythromycin-resistant and methicillin resistant Staphylococcus aureus PU32 expressing i-ermA incubated in CAMHB medium for 20 hrs by two-fold microbroth dilution method; settings: PU32, 20 h; procedure, shortened: as §4

SMILES	MIC (Staphylococcus aureus [1]) [µg/mL]	MIC [2] [µg/mL]	MIC (Streptococcus pneumoniae [3]) [µg/mL]	MIC (Staphylococcus aureus [4]) [µg/mL]	MIC (Streptococcus pyogenes [5]) [µg/mL]	MIC (Staphylococcus aureus [6]) [µg/mL]	MIC (Streptococcus pneumoniae [7]) [µg/mL]	MIC (Streptococcus pyogenes [8]) [µg/mL]	MIC (Streptococcus pneumoniae [9]) [µg/mL]	MIC (Staphylococcus aureus [10]) [µg/mL]	further results
C=CCO/N=C1\[C@H](C)C[C@@](C)(OC)[C@H](O[C@@H]2O[C@H](C)C[C@H](N(C)C)[C@H]2O)[C@@H](C)[C@H](OCC#Cc2ccc(N)cn2)[C@@H](C)C(=O)O[C@H](CC)[C@@]2(C)OC(=O)O[C@@H]2[C@H]1C	64 (≈ 79.9 µM)	> 256	8 (≈ 9.99 µM)	> 256	128 (≈ 160 µM)	128 (≈ 160 µM)	4 (≈ 4.99 µM)	4 (≈ 4.99 µM)	64 (≈ 79.9 µM)	> 256	–
C=CCO/N=C1\[C@H](C)C[C@@](C)(OC)[C@H](O[C@@H]2O[C@H](C)C[C@H](N(C)C)[C@H]2O)[C@@H](C)[C@H](OCC#Cc2cccnc2N)[C@@H](C)C(=O)O[C@H](CC)[C@@]2(C)OC(=O)O[C@@H]2[C@H]1C	64 (≈ 79.9 µM)	256 (≈ 320 µM)	8 (≈ 9.99 µM)	256 (≈ 320 µM)	64 (≈ 79.9 µM)	256 (≈ 320 µM)	4 (≈ 4.99 µM)	4 (≈ 4.99 µM)	32 (≈ 40 µM)	64 (≈ 79.9 µM)	–
CC[C@H]1OC(=O)[C@H](C)[C@@H](OC(=O)CCNCCCc2ccc3c(c2)c(=O)c(C(=O)O)cn3C2CC2)[C@H](C)[C@@H](O[C@@H]2O[C@H](C)C[C@H](N(C)C)[C@H]2O)[C@](C)(OC)C[C@@H](C)/C(=N\OC)[C@H](C)[C@H]2OC(=O)O[C@@]21C	–	–	4 (≈ 4.06 µM)	–	–	–	0.5 (≈ 0.508 µM)	–	–	–	MIC (Streptococcus pyogenes [11]): 32 µg/mL (≈ 32.5 µM); Ratio (Haemophilus influenzae [12]): 2; Ratio (Streptococcus pneumoniae [13]): 1; MBC (Streptococcus pyogenes [14]): 32 µg/mL (≈ 32.5 µM); MBC (Streptococcus pneumoniae [15]): 1 µg/mL (≈ 1.02 µM); MBC (Staphylococcus aureus [16]): > 256 µg/mL; MBC (Streptococcus pneumoniae [17]): 4 µg/mL (≈ 4.06 µM); MIC (Staphylococcus aureus [18]): 128 µg/mL (≈ 130 µM); MBC (Staphylococcus aureus [19]): > 256 µg/mL; MIC (Haemophilus influenzae [20]): 128 µg/mL (≈ 130 µM); MBC (Haemophilus influenzae [21]): 256 µg/mL (≈ 260 µM); Ratio (Streptococcus pneumoniae [22]): 2; Ratio (Streptococcus pyogenes [23]): 1; MIC (Staphylococcus aureus [24]): 128 µg/mL (≈ 130 µM)
C=CCO/N=C1\[C@H](C)C[C@@](C)(OC)[C@H](O[C@@H]2O[C@H](C)C[C@H](N(C)C)[C@H]2O)[C@@H](C)[C@H](OCC#Cc2cncc(N)c2)[C@@H](C)C(=O)O[C@H](CC)[C@@]2(C)OC(=O)O[C@@H]2[C@H]1C	64 (≈ 79.9 µM)	256 (≈ 320 µM)	8 (≈ 9.99 µM)	256 (≈ 320 µM)	128 (≈ 160 µM)	256 (≈ 320 µM)	4 (≈ 4.99 µM)	4 (≈ 4.99 µM)	128 (≈ 160 µM)	128 (≈ 160 µM)	–
C=CCO/N=C1\[C@H](C)C[C@@](C)(OC)[C@H](O[C@@H]2O[C@H](C)C[C@H](N(C)C)[C@H]2O)[C@@H](C)[C@H](OCC#Cc2ccc(N)nc2)[C@@H](C)C(=O)O[C@H](CC)[C@@]2(C)OC(=O)O[C@@H]2[C@H]1C	32 (≈ 40 µM)	256 (≈ 320 µM)	4 (≈ 4.99 µM)	256 (≈ 320 µM)	64 (≈ 79.9 µM)	256 (≈ 320 µM)	2 (≈ 2.5 µM)	4 (≈ 4.99 µM)	64 (≈ 79.9 µM)	256 (≈ 320 µM)	–
CC[C@H]1OC(=O)[C@H](C)[C@@H](O[C@H]2C[C@@](C)(OC)[C@@H](O)[C@H](C)O2)[C@H](C)[C@@H](O[C@@H]2O[C@H](C)C[C@H](N(C)C)[C@H]2O)[C@](C)(O)C[C@@H](C)CN(C)[C@H](C)[C@@H](O)[C@]1(C)O [AZITHROMYCIN]	2 (≈ 2.67 µM)	> 256	16 (≈ 21.4 µM)	> 256	128 (≈ 171 µM)	> 256	0.25 (≈ 0.334 µM)	0.25 (≈ 0.334 µM)	64 (≈ 85.4 µM)	> 256	–
